A selection: hits, their analogues and other compounds. The true share with any hit is near 1.2%.
PREPL inh = PREPL enzyme inhibitors, primary screen, biochemical, fluorescence polarization. 320,000 tested, 0.68% active. inhibition, % at 5.96 µM. AID 2751, 2010. recombinant PREPL, fluorescence polarization activity-based probe;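 further: 0% = enzyme with DMSO and 100% = wells lacking enzyme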
ASAP1 inh = inhibitors of human ASAP1 ArfGAP activity, primary screen, biochemical, fluorescence polarization; Arf-GAP with SH3 domain, ANK repeat and PH domain-containing protein 1 (Homo sapiens), …; ASAP1-stimulated ARF1 GTP hydrolysis, GDP FP detection; inhibition, % at 16.5 µM; 360,000 tested, 0.19% active; AID 624377, 2012; in the data active means inhibition above about 25%;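 further: 0% = vehicle with enzyme and substrate and 100% = no enzyme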
IDE cell inh = human IDE inhibitors in live cells, primary screen, fluorescence polarization, HEK cells, FAbetaB substrate; inhibition, % at 5.59 µM; 320,000 tested, 0.41% active; Insulin-degrading enzyme (Homo sapiens), P14735; FAbetaB cleavage; AID 434962, 2010;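 active means percent inhibition above the average of all tested compounds plus 3 SD, set per screening campaign, cut at about 16% in these data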;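 further: IDE supplied by intact live HEK cells; FP after avidin binding of uncleaved biotin substrate so inhibition keeps polarization high; 0% = DMSO wells and 100% = 60 µM reference IDE inhibitor Ii1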
Target sequence (P14735 whole entry, looked up): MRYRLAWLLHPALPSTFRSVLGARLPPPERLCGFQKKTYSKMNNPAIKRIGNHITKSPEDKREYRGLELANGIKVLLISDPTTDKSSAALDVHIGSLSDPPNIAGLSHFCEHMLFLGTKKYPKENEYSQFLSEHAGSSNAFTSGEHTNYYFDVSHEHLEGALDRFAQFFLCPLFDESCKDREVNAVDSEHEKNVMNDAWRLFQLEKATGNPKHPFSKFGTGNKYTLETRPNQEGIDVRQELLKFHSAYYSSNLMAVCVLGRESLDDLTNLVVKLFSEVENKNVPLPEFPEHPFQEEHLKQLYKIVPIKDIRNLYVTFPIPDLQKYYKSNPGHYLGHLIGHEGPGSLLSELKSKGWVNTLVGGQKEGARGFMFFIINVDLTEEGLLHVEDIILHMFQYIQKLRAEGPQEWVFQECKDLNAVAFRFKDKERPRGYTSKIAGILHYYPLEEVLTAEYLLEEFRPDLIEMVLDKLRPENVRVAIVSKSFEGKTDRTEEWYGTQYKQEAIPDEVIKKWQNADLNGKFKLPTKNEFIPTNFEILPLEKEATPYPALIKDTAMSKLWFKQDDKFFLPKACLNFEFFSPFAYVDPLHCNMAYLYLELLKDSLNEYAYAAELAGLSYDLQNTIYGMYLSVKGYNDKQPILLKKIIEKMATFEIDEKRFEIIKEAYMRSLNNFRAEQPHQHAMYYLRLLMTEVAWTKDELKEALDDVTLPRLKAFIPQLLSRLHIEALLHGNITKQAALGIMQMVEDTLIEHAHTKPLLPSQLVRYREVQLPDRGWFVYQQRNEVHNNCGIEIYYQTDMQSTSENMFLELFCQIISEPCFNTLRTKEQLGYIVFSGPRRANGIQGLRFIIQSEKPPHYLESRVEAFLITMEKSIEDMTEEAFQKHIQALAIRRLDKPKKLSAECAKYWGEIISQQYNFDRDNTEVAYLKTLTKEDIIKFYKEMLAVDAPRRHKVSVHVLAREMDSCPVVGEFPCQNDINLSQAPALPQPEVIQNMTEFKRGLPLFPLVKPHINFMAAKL
IDE act = human IDE activators in live cells, primary screen, fluorescence polarization, HEK cells, FAbeta-B substrate; Insulin-degrading enzyme (Homo sapiens), P14735; FAbeta-B cleavage; 0% vehicle, 100% cell-free pure enzyme wells; activation, % at 5.96 µM; 340,000 tested, 0.073% active; AID 493087, 2011;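 active means activation above the mean of all tested compounds plus 3 SD, set per screening campaign, cut at about 17% in these data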
ARFGAP1 inhibitor = inhibitors of rat ARFGAP1 GAP activity, primary screen, biochemical, fluorescence polarization, GDP tracer; ADP-ribosylation factor GTPase-activating protein 1 (Rattus norvegicus), Q62848; Arfgap1-stimulated ARF1 GTP hydrolysis, GDP FP detection; inhibition, % at 16.5 µM; 360,000 tested, 0.26% active; AID 651572, 2012;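 active means inhibition above a per-plate limit, mean inhibition of low control wells plus 3 SD, cut at about 25% in these data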;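 further: 0% = DMSO wells with enzyme and 100% = wells lacking Arfgap1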
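Material: rat Arfgap1 GAP domain (His6, aa 1-136), purified enzyme. Also added: human ARF1(Δ1-17)-GTP substrate. Compound dosing: 16.5 µM single point, 1.26% DMSO. Timing: enzyme reaction 120 min at 25 °C after 20 min preincubation. Signal: GDP detection by fluorescence polarization. Read-out basis: percent inhibition of GAP-stimulated GDP formation, scaled between DMSO and no-Arfgap1 medians.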
PREPL confirm = human PREPL enzyme inhibitors, confirmation, biochemical, fluorescence polarization; shares compounds with PREPL inh; recombinant PREPL, fluorescence polarization activity probe; inhibition, % at 5.96 µM; 2,000 tested, 67% active; AID 2803, 2010;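 further: 0% = protein with DMSO and 100% = wells lacking protein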
An asterisk follows results filed as active; . = no result shown. Unless noted, no stated cut-off is given here; in the data, active means inhibition above about 43%; inactive means the rest.

SMILES	PREPL inh	ASAP1 inh	IDE cell inh	IDE act	ARFGAP1 inhibitor	PREPL confirm
CCNC(=S)NNC(=O)c1ccccn1	12.2	-2.7	-1.2	-1.0	6.9	.
N#Cc1ccc(CN2CCN(C(=O)c3ccc(S(=O)(=O)NCc4ccco4)cc3)CC2)cc1	50.4*	6.0	-1.9	0.5	-14.2	7.8
C#CCOCCOCCOCCNc1nc(N2CCN(C(=O)CCCCCCCCCCNC(=O)Cn3cc(CCCCCN)nn3)CC2)nc(N2CCN(C(=O)CCCCCCCCCCNC(=O)[C@@H](CCC(=O)O)n3cc(CCCCCN)nn3)CC2)n1	44.4*	.	-5.0	2.4	.	34.6
COc1ccc2cc(C(=O)C3CCCN(C(=O)c4cccnc4)C3)ccc2c1 (configuration not stated)	45.4*	-2.0	-3.8	-3.9	6.2	39.4
O=C(C1CC(=O)N(c2ccc3c(c2)OCCO3)C1)N1CCN(c2ccccc2O)CC1 (configuration not stated)	45.2*	-2.9	-1.1	7.2	-0.7	41.0
Cc1nc2cc(N)ccc2n1C1CCCCC1	48.8*	2.5	3.3	2.7	-1.1	5.7
O=C(COC(=O)c1ccc2c(c1)OCCO2)Nc1cccc(S(=O)(=O)N2CCOCC2)c1	71.6*	-9.0	10.1	0.8	5.5	8.1
O=C(CN1CCN(c2ccc(O)cc2)CC1)Nc1cc([N+](=O)[O-])ccc1Cl	52.1*	-0.5	1.0	2.4	-6.7	53.3*
C=CCN=C1NC(c2cccc(Cl)c2)C(C(=O)OC)=C(C)N1C (configuration not stated)	.	-10.0	.	.	-6.2	.
COc1ccc(NS(=O)(=O)c2ccc(NN=Cc3ccc(C(=O)O)cc3)c([N+](=O)[O-])c2)cc1	45.1*	-0.1	6.3	.	2.1	40.0
CCOC(=O)C1(CC2CC2)CCN(Cc2ccc(C(=O)OC)cc2)CC1	22.4	-14.2	2.4	9.0	-5.8	.
Cc1ccc(C2(C)NC(=O)N(CC(=O)Nc3ccc4[nH]c(=O)[nH]c4c3)C2=O)cc1 (configuration not stated)	46.5*	3.6	-0.5	5.1	0.2	36.5
COC(=O)C1=C(C)N(Cc2ccc(C(F)(F)F)cc2)C(=NCc2ccc(C(F)(F)F)cc2)NC1c1cccc(C(F)(F)F)c1 (configuration not stated)	.	17.7	.	.	15.3	.
C[C@H](CO)N1C[C@H](C)[C@@H](CN(C)C(=O)Nc2ccc(C(F)(F)F)cc2)Oc2ccc(NS(=O)(=O)c3ccc(F)cc3)cc2C1=O	46.2*	-5.0	6.4	3.9	-5.8	40.8
C=CC[n+]1c(/C=C2\C=Cc3cc(C)ccc3N2CC)ccc2ccccc21	45.8*	6.7	6.1	0.4	2.0	59.6*
COc1ccc(C2SCC(C(=O)O)N2C(C)=O)cc1 (configuration not stated)	6.7	-2.0	-2.0	1.9	-12.5	.
CCCCCN1C=CC=C/C1=C\C=C(C#N)C#N	14.4	10.7	16.1	.	6.1	.
Cc1c(NC(=O)c2ccc(-c3ccc([N+](=O)[O-])cc3Cl)o2)c(=O)n(-c2ccccc2)n1C	35.1	9.3	-0.9	8.3	6.6	.
COc1ccc2cc1Oc1ccc(cc1)C[C@H]1c3cc(c(OC)cc3CCN1C)Oc1c(OC)c(OC)cc3c1[C@H](C2)N(C)CC3	60.9*	1.3	-2.0	3.1	-2.4	60.2*
O=C(COc1ccc(Cl)cc1)Nc1ccc(N2CCN(C(=O)c3ccco3)CC2)cc1	48.6*	-3.8	0.2	-3.3	4.9	48.2*
C#CCOCCOCCOCCNc1nc(N2CCN(C(=O)CCCCCCCCCCNC(=O)Cn3cc(C[C@@H](C)O)nn3)CC2)nc(N2CCN(C(=O)CCCCCCCCCCNC(=O)[C@@H](CCC(=O)O)n3cc(CCCCCN)nn3)CC2)n1	21.7	-0.2	0.7	1.4	7.2	.
CC(=O)Nc1ccc(OCC(O)CN2CCN(c3ccc(C)c(Cl)c3)CC2)cc1 (configuration not stated)	44.5*	6.2	5.6	-4.7	1.5	39.2
CN1C(=O)NC(c2ccccc2[N+](=O)[O-])C2=C1CCCC2=O (configuration not stated)	77.0*	8.1	-1.1	6.0	1.0	14.2
CN1C/C(=C\c2ccc(N3CCOCC3)cc2)C(=O)/C(=C/c2ccc(N3CCOCC3)cc2)C1	-4.1	6.1	9.2	-3.8	-7.1	.
Cc1ccccc1C(=O)N1CCN(c2ccc(NC(=O)CSc3ccc(Cl)cc3)cc2)CC1	64.9*	-8.9	1.6	-3.8	-8.5	50.5*
SMILES	PREPL inh	ASAP1 inh	IDE cell inh	IDE act	ARFGAP1 inhibitor	PREPL confirm
O=C(O)c1ccc(S(=O)(=O)c2ccc(Sc3ccc(C(=O)O)c(C(=O)O)c3)cc2)cc1	9.9	-9.7	2.0	2.9	0.0	.
CN(C)c1ccc(NC(=O)CSc2nnc(-c3cnccn3)n2C)cc1	11.7	-11.8	-3.6	1.6	1.4	.
Cc1ccc(-n2cnnn2)c2cccnc12	8.6	-1.9	1.6	5.2	0.8	.
CCOC(=O)CN1C(=O)N(c2ccc(OC)cc2)[C@H]2CC3c4ccccc4C[C@]3(C)[C@@H](C(=O)N(C)C3CCCCC3)C[C@H]21 (some centres not stated)	.	-4.0	.	.	9.2	.
CCN(CC)CCCN1C=C2C(=O)C(C)(OC(=O)C3CCCC3)C(=O)C=C2C=C1c1ccsc1 (configuration not stated)	43.3*	16.4	7.9	0.1	5.4	24.6
O=C(NCc1ccc(Cl)cc1)C1C2C=CC3(CN(Cc4cccnc4)C(=O)C13)O2 (configuration not stated)	7.3	8.4	1.8	-8.8	10.6	.
COc1cc2nc(Nc3ccc(C)c(Cl)c3)nc(N)c2cc1OC	72.5*	14.4	6.7	-2.4	-9.6	66.2*
CCn1c(COc2ccc(C)cc2)nnc1SCC(=O)C(C)(C)C	9.9	-1.2	2.3	-4.9	4.8	.
Cn1c(SCC(=O)N2CCCC2=O)nc2ccccc2c1=O	17.8	4.3	-4.7	-1.5	0.0	.
CC1CCCCN1c1ncnc2ccccc12 (configuration not stated)	5.7	-7.5	4.2	2.2	3.5	.
Cn1nc(-c2ccccn2)nc2c(=O)n(C)c(=O)nc1-2	58.8*	-0.9	0.8	6.6	-5.7	52.3*
O=C(O)CN1C(=O)/C(=C\c2cccc(OC(=O)c3ccco3)c2)SC1=S	31.5	-11.6	1.0	0.7	-8.6	.
Cc1ccc(Nc2c(-c3ccccn3)nc3cc(C)ccn23)cc1	73.9*	0.0	-0.3	7.3	2.3	58.4*
Cc1ccc(N(C)c2nc(N)nc(N)c2N=O)cc1	.	-13.2	.	.	-0.6	.

Compound activity (PubChem)
